# ChEMBL document CHEMBL1122660 (J Med Chem, 1984)
# What was measured:
# [1] = test system: P388; assay: Minimum effective dose against P388 leukemic cells; type: functional; details: Mus musculus, read-out: MED
# [2] = test system: P388; assay: Optimum dose (mg/kg) against P388 leukemic cells; type: functional, Mus musculus
# [3] = organism: Mus musculus; assay: Percentage change in WBC at optimum dose on day 3; type: functional
# [4] = Distribution between 1-octanol and water containing phosphate buffer at pH 7.4; type: physicochemical; details: 1-octanol/water containing phosphate buffer
# [5] = test system: P388; assay: Maximum percent T/C (antitumor activity) against P388 leukemia cells for Mitomycin C; type: functional, Mus musculus
# [6] = test system: P388; assay: Maximum percent T/C (antitumor activity) against P388 leukemia cells; type: functional, Mus musculus
# [7] = test system: P388; assay: Ratio of optimal dose (OD) and minimum effective dose (MED) required for antitumor activity in mice bearing P-388 lymphocytic leukemia; type: functional, Mus musculus
# [8] = Partition coefficient between 1-octanol and water containing phosphate buffer at pH 7.4; type: physicochemical; details: 1-octanol/water containing phosphate buffer
# [9] = organism: Mus musculus; assay: Maximum percent T/C (antitumor activity) against P388 leukemia cells for the compound. The number of 30-day survivors is given in the parenthesis.; type: functional
# [10] = organism: Mus musculus; assay: Maximum percent T/C (antitumor activity) against P388 leukemia cells for Mitomycin C. The number of 30-day survivors is given in the parenthesis.; type: functional
# [11] = test system: Mus musculus; assay: Evaluated for antitumor activity against B-16 melanoma in mice at a dose 5 mg/kg day, ip, on days 1, 4, and 7 against B-16 Melanoma cell *-Tumors survivors on day 62; type: functional
# [12] = test system: Mus musculus; assay: Evaluated for antitumor activity against B-16 melanoma in mice at a dose 5 mg/kg day, ip, on days 1, 4, and 7 against B-16 Melanoma cell; type: functional
# [13] = test system: Mus musculus; assay: Evaluated for antitumor activity against B-16 melanoma in mice at a dose 3 mg/kg day, ip, on days 1, 4, and 7 against B-16 Melanoma cell; type: functional
# Method in brief: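 B-16 melanoma in mice, run at Bristol Laboratories by standard NCI protocols. Compound given ip on days 1, 4 and 7 in Me2SO + buffered saline vehicle; ten mice per dose. Read-outs per dose: %T/C, number of survivors, and weight change.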
# [14] = test system: Mus musculus; assay: Evaluated for antitumor activity against B-16 melanoma in mice at a dose 12 mg/kg day, ip, on days 1, 4, and 7 against B-16 Melanoma cell; type: functional
# [15] = test system: Mus musculus; assay: Evaluated for antitumor activity against B-16 melanoma in mice at a dose 3 mg/kg day, ip, on days 1, 4, and 7 against B-16 Melanoma cell *-Tumors survivors on day 62; type: functional
# [16] = test system: Mus musculus; assay: Evaluated for antitumor activity against B-16 melanoma in mice at a dose 8 mg/kg day, ip, on days 1, 4, and 7 against B-16 Melanoma cell; type: functional
# [17] = test system: Mus musculus; assay: Evaluated for antitumor activity against B-16 melanoma in mice aat a dose 3 mg/kg day, ip,on days 1, 4, and 7 against B-16 Melanoma cell; type: functional
SMILES,minimal effective dose [1],OD [2],Change [3],logD [4],T/C [5],T/C [6],Therapeutic ratio [7],logD [8],T/C [9],T/C [10],Cures [11],Average weight gain [12],T/C [12],T/C [13],Average weight gain [14],T/C [14],Cures [15],Average weight gain [16],T/C [16],Average weight gain [17]
COC12[C@@H]3N[C@@H]3CN1C1=C(C(=O)C(Nc3cccnc3)=C(C)C1=O)[C@@H]2COC(N)=O (some centres not stated),0.2 mg/kg,3.2 mg/kg,-33%,0.52,198%,211%,16,,,,,,,,,,,,,
COC12[C@@H]3N[C@@H]3CN1C1=C(C(=O)C(Nc3nc(C)cs3)=C(C)C1=O)[C@@H]2COC(N)=O (some centres not stated),0.4 mg/kg,6.4 mg/kg,,1.16,224%,172%,16,,,,,,,,,,,,,
COc1ccc(NC2=C(C)C(=O)C3=C(C2=O)[C@H](COC(N)=O)C2(OC)[C@@H]4N[C@@H]4CN32)cc1 (some centres not stated),,12.8 mg/kg,-76%,,,,16,1.28,316%,268%,,,,,,,,,,
COC12[C@@H]3N[C@@H]3CN1C1=C(C(=O)C(Nc3ccc(Cl)cc3)=C(C)C1=O)[C@@H]2COC(N)=O (some centres not stated),6.4 mg/kg,25.6 mg/kg,,,,144%,4,2.01,,250%,,,,,,,,,,
COC12[C@@H]3N[C@@H]3CN1C1=C(C(=O)C(Nc3nccs3)=C(C)C1=O)[C@@H]2COC(N)=O (some centres not stated),0.4 mg/kg,6.4 mg/kg,-22%,0.62,281%,194%,32,,,,,,,,,,,,,
[H][C@@]12CN3c4c(O)c(C)c(/N=C5C=C/C(=N\C(C)=O)C=C/5)c(O)c4[C@H](COC(N)=O)C3(OC)[C@]1([H])N2 (some centres not stated),0.2 mg/kg,25.6 mg/kg,-40%,,200%,,128,0.33,>333%,,0,0.8 g,185%,155%,-1.3 g,175%,0,0.3 g,207%,1.4 g
COC12[C@@H]3N[C@@H]3CN1C1=C(C(=O)C(Nc3cc(C)ns3)=C(C)C1=O)[C@@H]2COC(N)=O (some centres not stated),,25.6 mg/kg,,-0.3,325%,169%,32,,,,,,,,,,,,,
COC12[C@@H]3N[C@@H]3CN1c1c(O)c(C)c(/N=C3/C=CN=N3)c(O)c1[C@@H]2COC(N)=O (some centres not stated),0.8 mg/kg,25.6 mg/kg,-15%,,161%,,,,333%,,,,,,,,,,,
COC12[C@@H]3N[C@@H]3CN1C1=C(C(=O)C(Nc3ccc(C)cc3)=C(C)C1=O)[C@@H]2COC(N)=O (some centres not stated),,,-37%,,200%,206%,32,1.86,,,,,,,,,,,,
COC12[C@@H]3N[C@@H]3CN1C1=C(C(=O)C(Nc3nc4cc(Cl)ccc4o3)=C(C)C1=O)[C@@H]2COC(N)=O (some centres not stated),1.6 mg/kg,25.6 mg/kg,-33%,,267%,178%,16,,,,,,,,,,,,,
COc1ccc(NC2=C(C)C(=O)C3=C(C2=O)[C@H](COC(N)=O)C2(OC)[C@@H]4N[C@@H]4CN32)cn1 (some centres not stated),0.2 mg/kg,6.4 mg/kg,-45%,0.59,233%,211%,32,,,,,,,,,,,,,
